Reference: ChEMBL document CHEMBL3112403, “Design, synthesis and evaluation of second generation MurF inhibitors based on a cyanothiophene scaffold” (Eur J Med Chem, 2014)

Tests used:
[1] = test system: Staphylococcus aureus; experiment: Antibacterial activity against Staphylococcus aureus SH1000 assessed as growth inhibition by broth microdilution method; assay type: functional
Outline: (§1)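 MICs by broth microdilution in Mueller-Hinton broth following CLSI guidelines.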

[2] = test system: Escherichia coli; experiment: Antibacterial activity against Escherichia coli SM1411 harboring acrAB deletion mutant assessed as growth inhibition by broth microdilution method; assay type: functional
Outline: (§2)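 MIC by broth microdilution in Mueller-Hinton broth following CLSI guidelines. ES100 is the tolC derivative of AB734, and SM1411 is the acrAB derivative of 1411; both are efflux-deficient E. coli strains. Growth inhibition was read as the minimum inhibitory concentration.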

[3] = test system: Escherichia coli; experiment: Antibacterial activity against Escherichia coli AB734 assessed as growth inhibition by broth microdilution method; assay type: functional; outline: as §1
[4] = test system: Escherichia coli; experiment: Antibacterial activity against Escherichia coli 1411 assessed as growth inhibition by broth microdilution method; assay type: functional; outline: as §1
[5] = test system: Escherichia coli; experiment: Antibacterial activity against Escherichia coli 1411 assessed as growth inhibition by broth microdilution method in presence of polymyxin B nonapeptide; assay type: functional
Outline: (§3)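 Broth microdilution MIC in Mueller-Hinton broth per CLSI, run with 4 µg/mL polymyxin B nonapeptide to permeabilize the outer membrane.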

[6] = Inhibition of Escherichia coli MurF ligase using D-Ala-D-Ala as substrate after 15 mins by malachite green assay
Outline: (§4)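 After 15 min at 37 °C, Biomol reagent was added and phosphate read at 650 nm, in duplicate. RA was taken relative to a 5% DMSO control. IC50 was taken as the concentration giving 50% RA, from seven concentrations.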

[7] = target: T1, UDP-N-acetylmuramoyl-tripeptide--D-alanyl-D-alanine ligase (Streptococcus pneumoniae, UniProt Q9ZHC3); experiment: Inhibition of Streptococcus pneumoniae MurF ligase using D-Ala-D-Ala as substrate after 15 mins by malachite green assay
T1 sequence (Q9ZHC3 whole entry): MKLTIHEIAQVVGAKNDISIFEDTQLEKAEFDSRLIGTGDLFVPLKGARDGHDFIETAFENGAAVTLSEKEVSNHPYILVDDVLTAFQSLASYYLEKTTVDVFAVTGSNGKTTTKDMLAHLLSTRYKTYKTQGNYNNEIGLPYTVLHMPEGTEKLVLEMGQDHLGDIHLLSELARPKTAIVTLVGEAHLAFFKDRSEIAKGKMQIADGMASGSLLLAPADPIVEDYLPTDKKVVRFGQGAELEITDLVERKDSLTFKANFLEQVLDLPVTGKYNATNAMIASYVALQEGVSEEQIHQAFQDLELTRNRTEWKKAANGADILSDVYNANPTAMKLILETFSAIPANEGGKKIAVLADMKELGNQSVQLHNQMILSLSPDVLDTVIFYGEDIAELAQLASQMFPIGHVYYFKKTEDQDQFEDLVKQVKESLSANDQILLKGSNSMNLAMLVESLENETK
Outline: (§5)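 Purified S. pneumoniae MurF in 50 mM Hepes pH 8.0 with 50 mM MgCl2, 0.005% Triton X-114, 100 µM D-Ala-D-Ala, 50 µM UMtri-L-Lys and 250 µM ATP, with 5% DMSO final. After 15 min at 37 °C, Biomol reagent was added and absorbance read at 650 nm, in duplicate. RA was taken against a 5% DMSO control. IC50 was the 50% RA point from seven concentrations.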

[8] = test system: Escherichia coli; experiment: Antibacterial activity against Escherichia coli ES100 harboring tolC deletion mutant assessed as growth inhibition by broth microdilution method; assay type: functional; outline: as §2
[9] = test system: Escherichia coli; experiment: Antibacterial activity against Escherichia coli AB734 assessed as growth inhibition by broth microdilution method in presence of polymyxin B nonapeptide; assay type: functional; outline: as §3
[10] = target: T2, UDP-N-acetylmuramoyl-tripeptide--D-alanyl-D-alanine ligase (Streptococcus pneumoniae) (UniProt Q9ZHC3); experiment: Inhibition of Streptococcus pneumoniae MurF ligase using D-Ala-D-Ala as substrate assessed as residual activity at 250 uM after 15 mins by malachite green assay; outline: as §5
T2 sequence (whole entry): T1 sequence (Q9ZHC3 whole entry)

[11] = test system: Escherichia coli; experiment: Inhibition of […] MurF ligase using D-Ala-D-Ala as substrate assessed as residual activity at 250 uM after 15 mins by malachite green assay; outline: as §4

Row | Structure (SMILES) | MIC [1] | MIC [2] | MIC [3] | MIC [4] | MIC [5] | IC50 [6] | IC50 [7] | MIC [8] | MIC [9] | Activity [10] | Activity [11]
1 | N#Cc1c(NC(=O)c2cc(OCCN)ccc2Cl)sc2c1CCN(Cc1ccccc1)C2 | 64 µg/mL | 32 µg/mL | 64 µg/mL | 64 µg/mL | 32 µg/mL | 84 µM | 51 µM | 16 µg/mL | 32 µg/mL |  | 
2 | N#Cc1c(NC(=O)c2cccc(OCCCN)c2)sc2c1CCCC2 |  |  |  |  |  |  |  |  |  | 53% | 75%
3 | N#Cc1c(NC(=O)c2cc(OCCNC(=O)C(F)(F)F)ccc2Cl)sc2c1CCN(Cc1ccc(-n3cnnn3)cc1)C2 | > 256 µg/mL | > 256 µg/mL | > 256 µg/mL | > 256 µg/mL | > 256 µg/mL | 152 µM | 103 µM | 64 µg/mL | > 256 µg/mL |  | 
4 | CC(=O)Oc1ccc(C2CCc3c(sc(NC(=O)c4cc(OCCNC(=O)C(F)(F)F)ccc4Cl)c3C#N)C2)cc1 (configuration not stated) |  |  |  |  |  |  |  |  |  | 98% | 101%
5 | N#Cc1c(NC(=O)c2cc(OCCN)ccc2Cl)sc2c1CCNC2 | > 256 µg/mL | > 256 µg/mL | > 256 µg/mL | > 256 µg/mL | > 256 µg/mL |  |  | > 256 µg/mL | > 256 µg/mL | 85% | 65%
6 | Cl.N#Cc1c(NC(=O)c2cc(OCCN)ccc2Cl)sc2c1CCCC2 | 128 µg/mL | 32 µg/mL | 128 µg/mL | 128 µg/mL | 32 µg/mL | 208 µM | 170 µM | 32 µg/mL | 32 µg/mL |  | 
7 | CC(C)(C)OC(=O)N1CCc2c(sc(NC(=O)c3cc(OCCNC(=O)C(F)(F)F)ccc3Cl)c2C#N)C1 | > 256 µg/mL | > 256 µg/mL | > 256 µg/mL | > 256 µg/mL | > 256 µg/mL |  |  | > 256 µg/mL | > 256 µg/mL | 96% | 102%
8 | N#Cc1c(NC(=O)c2cc(OCCNC(=O)C(F)(F)F)ccc2Cl)sc2c1CCN(Cc1cccc(O)c1)C2 | > 256 µg/mL | > 256 µg/mL | > 256 µg/mL | > 256 µg/mL | > 256 µg/mL |  |  | > 256 µg/mL | > 256 µg/mL | 71% | 56%
9 | N#Cc1c(NC(=O)c2cc(OCCN)ccc2Cl)sc2c1CCN(Cc1cccc(O)c1)C2 | > 256 µg/mL | 64 µg/mL | 128 µg/mL | 128 µg/mL | 64 µg/mL | 150 µM | 119 µM | 64 µg/mL | 64 µg/mL |  | 
10 | Cl.N#Cc1c(NC(=O)c2cc(OCCNC(=N)N)ccc2Cl)sc2c1CCN(Cc1ccc(O)cc1)C2 | 4 µg/mL | 16 µg/mL | 64 µg/mL | 64 µg/mL | 16 µg/mL | 25 µM | 20 µM | 4 µg/mL | 16 µg/mL |  | 
11 | Cl.N#Cc1c(NC(=O)c2cccc(OCCNC(=N)N)c2)sc2c1CCCC2 | 64 µg/mL | 16 µg/mL | 64 µg/mL | 64 µg/mL | 64 µg/mL | 258 µM | 167 µM | 16 µg/mL | > 256 µg/mL |  | 
12 | N#Cc1ccc(CN2CCc3c(sc(NC(=O)c4cc(OCCNC(=O)C(F)(F)F)ccc4Cl)c3C#N)C2)cc1 | > 256 µg/mL | > 256 µg/mL | > 256 µg/mL | > 256 µg/mL | > 256 µg/mL |  |  | > 256 µg/mL | > 256 µg/mL | 55% | 45%
13 | Cl.N#Cc1c(NC(=O)c2cc(OCCNC(=N)N)ccc2Cl)sc2c1CCCC2 | 64 µg/mL | 8 µg/mL | 16 µg/mL | 16 µg/mL | 8 µg/mL | 56 µM | 75 µM | 8 µg/mL | 8 µg/mL |  | 
14 | N#Cc1c(NC(=O)c2cc(OCCN)ccc2Cl)sc2c1CCC(c1ccc(O)cc1)C2 (configuration not stated) | > 256 µg/mL | 32 µg/mL | > 256 µg/mL | > 256 µg/mL | 16 µg/mL | 81 µM | 58 µM | 8 µg/mL | 16 µg/mL |  | 
